Columns and labels:
[1] = species on record: Rattus norvegicus; test: Biodistribution was reported in rat kidney after 1 min.; assay type: ADME, organism-based; conditions: in vivo
Summary of the method: (§1)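 Female Sprague-Dawley rats (~200 g average, n = 3 per time point) were anesthetized with Metofane. They received 0.2 mL of 99mTc complex (50 µCi) by jugular vein injection. Rats were killed by cervical dislocation at early times or CO2 at later times. Blood (1 mL), brain, heart, a liver sample and one kidney were weighed and gamma-counted (100-150 keV) against standards. Values are average % injected dose/organ.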

[2] = species on record: Rattus norvegicus; test: Biodistribution was reported in rat kidney after 30 min.; assay type: ADME, organism-based; conditions: in vivo, 0.5 h; summary of the method: as §1
[3] = species on record: Rattus norvegicus; test: Biodistribution was reported in rat kidney after 5 min.; assay type: ADME, organism-based; conditions: in vivo; summary of the method: as §1
[4] = species on record: Rattus norvegicus; test: Biodistribution was reported in rat kidney after 60 min.; assay type: ADME, organism-based; conditions: in vivo, 1 h; summary of the method: as §1
[5] = species on record: Rattus norvegicus; test: Biodistribution was reported in rat liver after 15 min.; assay type: ADME, organism-based; conditions: in vivo, 0.25 h; summary of the method: as §1
[6] = species on record: Rattus norvegicus; test: Biodistribution was reported in rat liver after 1 min.; assay type: ADME, organism-based; conditions: in vivo; summary of the method: as §1
[7] = species on record: Rattus norvegicus; test: Biodistribution was reported in rat liver after 60 min.; assay type: ADME, organism-based; conditions: in vivo, 1 h; summary of the method: as §1
[8] = species on record: Rattus norvegicus; test: Biodistribution was reported in rat brain after 1 min.; assay type: ADME, organism-based; conditions: in vivo; summary of the method: as §1
[9] = species on record: Rattus norvegicus; test: Biodistribution was reported in rat brain after 30 min.; assay type: ADME, organism-based; conditions: in vivo, 0.5 h; summary of the method: as §1
[10] = species on record: Rattus norvegicus; test: Biodistribution was reported in rat brain after 5 min.; assay type: ADME, organism-based; conditions: in vivo; summary of the method: as §1
[11] = species on record: Rattus norvegicus; test: Biodistribution was reported in rat brain after 60 min.; assay type: ADME, organism-based; conditions: in vivo, 1 h; summary of the method: as §1
[12] = species on record: Rattus norvegicus; test: Biodistribution was reported in rat heart after 15 min.; assay type: ADME, organism-based; conditions: in vivo, 0.25 h; summary of the method: as §1
[13] = species on record: Rattus norvegicus; test: Biodistribution was reported in rat heart after 1 min.; assay type: ADME, organism-based; conditions: in vivo; summary of the method: as §1
[14] = species on record: Rattus norvegicus; test: Biodistribution was reported in rat heart after 30 min.; assay type: ADME, organism-based; conditions: in vivo, 0.5 h; summary of the method: as §1
[15] = species on record: Rattus norvegicus; test: Biodistribution was reported in rat heart after 5 min.; assay type: ADME, organism-based; conditions: in vivo; summary of the method: as §1
[16] = species on record: Rattus norvegicus; test: Biodistribution was reported in rat heart after 60 min.; assay type: ADME, organism-based; conditions: in vivo, 1 h; summary of the method: as §1
[17] = species on record: Rattus norvegicus; test: Biodistribution was reported in rat kidney after 15 min.; assay type: ADME, organism-based; conditions: in vivo, 0.25 h; summary of the method: as §1
[18] = species on record: Rattus norvegicus; test: Biodistribution was reported in rat blood after 15 min.; assay type: ADME, organism-based; conditions: in vivo, 0.25 h; summary of the method: as §1
[19] = species on record: Rattus norvegicus; test: Biodistribution was reported in rat blood after 1 min.; assay type: ADME, organism-based; conditions: in vivo; summary of the method: as §1
[20] = species on record: Rattus norvegicus; test: Biodistribution was reported in rat blood after 5 min.; assay type: ADME, organism-based; conditions: in vivo; summary of the method: as §1
[21] = species on record: Rattus norvegicus; test: Biodistribution was reported in rat blood after 60 min.; assay type: ADME, organism-based; conditions: in vivo, 1 h; summary of the method: as §1
[22] = species on record: Rattus norvegicus; test: Biodistribution was reported in rat brain after 15 min.; assay type: ADME, organism-based; conditions: in vivo, 0.25 h; summary of the method: as §1
[23] = species on record: Rattus norvegicus; test: Biodistribution was reported in rat blood after 30 min.; assay type: ADME, organism-based; conditions: in vivo, 0.5 h; summary of the method: as §1
[24] = species on record: Rattus norvegicus; test: Biodistribution was reported in rat liver after 30 min.; assay type: ADME, organism-based; conditions: in vivo, 0.5 h; summary of the method: as §1
[25] = species on record: Rattus norvegicus; test: Biodistribution was reported in rat liver after 5 min.; conditions: in vivo

Row | Dose/organ [1] [%] | Dose/organ [2] [%] | Dose/organ [3] [%] | Dose/organ [4] [%] | Dose/organ [5] [%] | Dose/organ [6] [%] | Dose/organ [7] [%] | Dose/organ [8] [%] | Dose/organ [9] [%] | Dose/organ [10] [%] | Dose/organ [11] [%] | Dose/organ [12] [%] | Dose/organ [13] [%] | Dose/organ [14] [%] | Dose/organ [15] [%] | Dose/organ [16] [%] | Dose/organ [17] [%] | Dose/organ [18] [%] | Dose/organ [19] [%] | Dose/organ [20] [%] | Structure (SMILES) | further results
1 | 16.5 | 1.92 | 5.4 | 1.14 | 3.84 | 17.44 | 0.56 | 0.06 | 0 | 0.03 | 0 | 0.08 | 0.38 | 0.02 | 0.18 | 0.01 | 5.04 | 4.62 | 31.08 | 9.52 | O=C(CSC(=O)c1ccccc1)NCCCCNC(=O)CSC(=O)c1ccccc1 | Dose/organ [21]: 0.56%; Dose/organ [22]: 0.01%; Dose/organ [23]: 0.98%; Dose/organ [24]: 0.88%; Dose/organ [25]: 6.96%
2 | 2.2 | 1 | 1.6 | 0.92 | 71.36 | 66.32 | 47.68 | 0.05 | 0.01 | 0.01 | 0 | 0.1 | 0.17 | 0.04 | 0.1 | 0.03 | 1.2 | 3.64 | 24.64 | 5.18 | O=C(CSC(=O)c1ccccc1)NCC(c1ccccc1)C(CNC(=O)CSC(=O)c1ccccc1)c1ccccc1 (stereo not given) | Dose/organ [21]: 2.1%; Dose/organ [22]: 0.01%; Dose/organ [23]: 2.52%; Dose/organ [24]: 61.12%; Dose/organ [25]: 61.6%

— ChEMBL document CHEMBL1126195, “A new, general synthetic route to multidentate N,S ligands for use in technetium-99m radiopharmaceuticals. Preparation of diamido disulfur, diamino dithiol, and tripodal N3S3 prototypes. Comparative biodistributions of [99mTcvO-DADS]- analogues which contain 5,5,5- and 5,7,5-membered chelate ring …” (J Med Chem, 1992)
